Published values gathered from unrelated publications.
Compare with care: the assays were run in different laboratories.

SMILES	system	setting	quantity	value
Cc1cc(C)nc(Nc2ncc(C(=O)NCCc3c(C)[nH]c4ccccc34)cn2)c1	C57BL/6 mouse, plasma	intraperitoneal, 8.8 mg/kg	AUC(0-inf)	1050 ng·h/mL
C[C@]12CC[C@H](n3ccnc3)CC1=CC[C@@H]1[C@@H]2CC[C@]2(C)C(n3cnc4ccccc43)=CC[C@@H]12.Cl.Cl	male CD-1 mouse, plasma	oral, 10 mg/kg	AUC(0-t)	32500 ng·h/mL
NCC(=O)Nc1ccc(-n2nc(C(F)(F)F)cc2-c2ccc3c(ccc4ccccc43)c2)cc1	mouse, plasma	oral, 80 mg/kg, single dose	AUC(0-inf)	81800 ng·h/mL
CN[C@H](CC(C)C)C(=O)N[C@H]1C(=O)N[C@@H](CC(N)=O)C(=O)N[C@H]2C(=O)NC3C(=O)N[C@H](C(=O)N[C@H](C(=O)NCCC[N+](C)(C)C)c4cc(O)cc(O)c4-c4cc3ccc4O)[C@H](O)c3ccc(c(Cl)c3)Oc3cc2cc(c3OC2OC(CO)C(O)[C@H](O)[C@@H]2O[C@H]2CC(C)(NCc3ccc(-c4ccc(Cl)cc4)cc3)[C@H](O)[C@H](C)O2)Oc2ccc(cc2Cl)[C@H]1O (some centres unmarked)	mouse, plasma	intravenous, 50 mg/kg	AUC	430000 ng·h/mL
CCN(CC)CCCC[C@H](NC(=O)[C@H](CC(C)C)NC(=O)[C@H](C)NC(=O)[C@H](Cc1ccccc1)NC(=O)c1ccc(C(C)(C)C)cc1)C(=O)N[C@@H](CO)C(=O)OC	male Swiss mouse, blood	intravenous, 3 mg/kg	AUC(0-inf)	1890 ng·h/mL
CCC[C@@](N)(CO)CCc1ccc(OCCCCCC(C)C)cc1	mouse, plasma	oral, 50 mg/kg	AUC(0-t)	5.02 µM·h
Cc1ncc2n1-c1ccc(Cl)cc1C(c1ccccc1F)=NC2	mouse, plasma	intravenous, 0.3 mg/kg	AUC(0-inf)	0.15 µM·h
CN1CCCCC1Cn1cc(C(=O)c2cc([N+](=O)[O-])ccc2I)c2ccccc21 (racemic)	mouse, plasma	intravenous, 25 mg/kg	AUC	5830 ng·h/mL
